The values that follow come from publication PMC7416082 (Journal of Inorganic Biochemistry, 2020).

Data set [1] has as its system CT DNA. Briefly: CT DNA binding studies by cyclic voltammetry. More on the design: species or system calf. The note with it: for Epa(f), anodic potential / Epc(f), cathodic potential / Epa(b), anodic potential / Epc(b), cathodic potential: Co(II)/Co(I) couple, DMSO/buffer; for Epa(f), anodic potential / Epc(f), cathodic potential: absence of CT DNA; for Epa(b), anodic potential / Epc(b), cathodic potential: presence of CT DNA; for Kr/Kox, ratio of equilibrium DNA-binding constants of reduced and oxidized form: Eq. S3; for ΔEpa = Epa(b) − Epa(f) / ΔEpc = Epc(b) − Epc(f): shift upon addition of CT DNA.

For data set [2], the system named is CT DNA-EB conjugate. Briefly: EB-displacement studies. The note with it: for quenching constant kq (EB-DNA): τo = 23 ns. Format: binding, calf. An outline of the steps: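 CT DNA pre-bound with ethidium bromide in citrate/NaCl buffer, pH 7.0, at room temperature. Test compound was added from a DMSO stock (≤5% v/v DMSO final), and the decrease in EB-DNA emission at 592 nm was monitored. KSV was obtained by Stern-Volmer analysis. kq was calculated from KSV using a literature EB-DNA lifetime τo = 23 ns.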

The target of data set [3] is T1, bovine serum albumin (BSA) (Bos taurus, UniProt P02769). Kind of data set: BSA tryptophan fluorescence quenching. The format is binding. The note with it: for K(BSA), SA-binding constant: Scatchard equation; for % relative fluorescence intensity (I/Io, %) of BSA remaining: λem 345 nm, % of the initial BSA fluorescence; for kq(BSA), SA-quenching constant: τo = 10^−8 s.
T1 sequence (P02769 25-607): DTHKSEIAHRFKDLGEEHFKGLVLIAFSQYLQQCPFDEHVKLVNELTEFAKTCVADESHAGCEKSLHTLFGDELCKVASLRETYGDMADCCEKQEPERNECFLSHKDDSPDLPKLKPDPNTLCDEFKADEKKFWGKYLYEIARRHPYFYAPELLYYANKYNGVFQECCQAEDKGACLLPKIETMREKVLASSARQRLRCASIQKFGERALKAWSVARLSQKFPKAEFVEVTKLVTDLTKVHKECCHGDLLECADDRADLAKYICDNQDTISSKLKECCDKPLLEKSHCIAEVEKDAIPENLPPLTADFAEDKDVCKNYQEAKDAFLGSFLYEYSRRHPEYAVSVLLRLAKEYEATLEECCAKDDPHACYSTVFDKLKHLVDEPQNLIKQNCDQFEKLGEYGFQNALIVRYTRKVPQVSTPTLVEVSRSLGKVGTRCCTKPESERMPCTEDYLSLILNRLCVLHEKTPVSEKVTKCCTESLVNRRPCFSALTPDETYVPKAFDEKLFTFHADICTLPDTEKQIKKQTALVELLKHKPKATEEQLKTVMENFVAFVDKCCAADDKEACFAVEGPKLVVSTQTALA

The target of data set [4] is T2, human serum albumin (HSA) (Homo sapiens, UniProt P02768). Briefly: HSA tryptophan fluorescence quenching. Format: binding. To be noted: for K(HSA), SA-binding constant: Scatchard equation; for % relative fluorescence intensity (I/Io, %) of HSA remaining: λem 340 nm, % of the initial HSA fluorescence; for kq(HSA), SA-quenching constant: τo = 10^−8 s.
T2 sequence (P02768 25-609): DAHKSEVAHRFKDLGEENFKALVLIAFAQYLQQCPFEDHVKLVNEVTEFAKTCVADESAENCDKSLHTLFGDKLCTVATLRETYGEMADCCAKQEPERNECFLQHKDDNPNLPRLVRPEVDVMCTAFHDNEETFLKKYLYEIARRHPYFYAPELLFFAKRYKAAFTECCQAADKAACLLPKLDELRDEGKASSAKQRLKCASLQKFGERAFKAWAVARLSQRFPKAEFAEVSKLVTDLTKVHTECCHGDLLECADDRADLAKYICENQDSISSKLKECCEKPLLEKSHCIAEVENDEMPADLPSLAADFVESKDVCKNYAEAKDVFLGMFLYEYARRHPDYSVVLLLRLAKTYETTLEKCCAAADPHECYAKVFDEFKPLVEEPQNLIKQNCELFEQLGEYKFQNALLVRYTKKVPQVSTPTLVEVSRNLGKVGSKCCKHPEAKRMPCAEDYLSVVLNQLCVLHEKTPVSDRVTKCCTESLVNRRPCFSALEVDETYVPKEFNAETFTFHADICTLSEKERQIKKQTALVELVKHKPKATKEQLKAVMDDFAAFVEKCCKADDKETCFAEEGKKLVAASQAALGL
Data set [5] addresses T1, bovine serum albumin (BSA). Kind of data set: BSA competitive studies with site-markers warfarin and ibuprofen. The note with it: for BSA-binding constant K, marker: ibuprofen: presence of ibuprofen; for BSA-binding constant K, marker: warfarin: presence of warfarin; for BSA binding site from competition with site-markers: change of K(BSA) with warfarin / ibuprofen. The format is binding.

Data set [6] deals with T2, human serum albumin (HSA). Kind of data set: HSA competitive studies with site-markers warfarin and ibuprofen. Format: binding. The note with it: for HSA-binding constant K, marker: ibuprofen: presence of ibuprofen; for HSA-binding constant K, marker: warfarin: presence of warfarin.
Data set [7] is described as follows: Solubility and stability of the isolated complexes. The format is physicochemical.

With [Co(indo-O,O′)2(phen)] [complex 4], in data set [1], the “Epa(f), anodic potential” value was −440 mV; the “Epc(f), cathodic potential” value is −720 mV; the “Epa(b), anodic potential” value is listed as −500 mV; the “Epc(b), cathodic potential” value is recorded as −680 mV. Besides, in data set [1], the “Kr/Kox, ratio of equilibrium DNA-binding constants of reduced and oxidized form” value (“Kr/Kox, ratio … of reduced and oxidized form” for short) is 0.84; the “ΔEpa = Epa(b) − Epa(f)” value is given as −60 mV; the “ΔEpc = Epc(b) − Epc(f)” value is “+40 mV”. Besides, in data set [2], the “Stern-Volmer constant KSV (EB-DNA)” value was 1.76(±0.04) × 10^5 M^−1 and the “quenching constant kq (EB-DNA)” value is 7.65(±0.17) × 10^12 M^−1 s^−1. Also, in data set [3], the “K(BSA), SA-binding constant” value is given as 4.27(±0.22) × 10^5 M^−1; the “% relative fluorescence intensity (I/Io, %) of BSA remaining” value came to 26.5%; the “kq(BSA), SA-quenching constant” value is 1.37(±0.06) × 10^13 M^−1 s^−1. For the same substance, in data set [4], the “K(HSA), SA-binding constant” value is recorded as 7.37(±0.35) × 10^5 M^−1; the “% relative fluorescence intensity (I/Io, %) of HSA remaining” value came to 21.2%; the “kq(HSA), SA-quenching constant” value is 1.83(±0.12) × 10^13 M^−1 s^−1. In data set [5], the “BSA-binding constant K, no marker” value is on record as 4.27(±0.22) × 10^5 M^−1; the “BSA-binding constant K, marker: ibuprofen” value is recorded as 1.19(±0.05) × 10^5 M^−1; the “BSA-binding constant K, marker: warfarin” value is on record as 2.23(±0.08) × 10^5 M^−1. Besides, in data set [6], the “HSA-binding constant K, no marker” value is reported as 1.20(±0.05) × 10^6 M^−1; the “HSA-binding constant K, marker: ibuprofen” value is given as 3.42(±0.11) × 10^5 M^−1; the “HSA-binding constant K, marker: warfarin” value is recorded as 5.72(±0.18) × 10^5 M^−1. In addition, the “HSA binding site from competition with site-markers” value in data set [6] (change of K(HSA) with warfarin / ibuprofen) is reported as “evident preference for the Sudlow's site 2 in subdomain IIIA”. In addition, in data set [7], the Solubility entry was “soluble in DMSO and DMF”.

For “[Co2(μ-indo-O,O′)2(indo-O)2(bipy)2(μ-H2O)]·3.3MeOH [complex 2]”, in data set [1], the “Epa(f), anodic potential” value is recorded as −475 mV; the “Epc(f), cathodic potential” value is reported as −712 mV; the “Epa(b), anodic potential” value is −520 mV; the “Epc(b), cathodic potential” value is recorded as −675 mV. Further, in data set [1], the “Kr/Kox, ratio … of reduced and oxidized form” value is listed as 0.93; the “ΔEpa = Epa(b) − Epa(f)” value was −45 mV; the “ΔEpc = Epc(b) − Epc(f)” value is reported as “+37 mV”. In data set [2], the “Stern-Volmer constant KSV (EB-DNA)” value is given as 1.63(±0.05) × 10^5 M^−1 and the “quenching constant kq (EB-DNA)” value is reported as 7.07(±0.20) × 10^12 M^−1 s^−1. Moreover, in data set [3], the “K(BSA), SA-binding constant” value is 6.77(±0.26) × 10^5 M^−1; the “% relative fluorescence intensity (I/Io, %) of BSA remaining” value came to 7.2%; the “kq(BSA), SA-quenching constant” value is listed as 7.14(±0.12) × 10^13 M^−1 s^−1. In data set [4], the “K(HSA), SA-binding constant” value is listed as 1.20(±0.05) × 10^6 M^−1; the “% relative fluorescence intensity (I/Io, %) of HSA remaining” value is 5.1%; the “kq(HSA), SA-quenching constant” value is reported as 8.49(±0.25) × 10^13 M^−1 s^−1. In data set [5], the “BSA-binding constant K, no marker” value is 6.77(±0.26) × 10^5 M^−1; the “BSA-binding constant K, marker: ibuprofen” value is reported as 3.50(±0.13) × 10^5 M^−1; the “BSA-binding constant K, marker: warfarin” value is given as 5.48(±0.13) × 10^5 M^−1; the “BSA binding site from competition with site-markers” value was “preference for the Sudlow's site 2 in subdomain IIIA”. Also, in data set [6], the “HSA-binding constant K, no marker” value was 8.82(±0.30) × 10^5 M^−1; the “HSA-binding constant K, marker: ibuprofen” value was 1.41(±0.09) × 10^5 M^−1; the “HSA-binding constant K, marker: warfarin” value is 4.62(±0.16) × 10^5 M^−1. In addition, in data set [7], the Solubility entry was “soluble in DMSO and DMF”.

With “[Co(indo-O)2(H2O)2(μ-Cl)]n·n(MeOH·H2O) [complex 1]”, in data set [1], the “Epa(f), anodic potential” value is listed as −495 mV; the “Epc(f), cathodic potential” value is −690 mV; the “Epa(b), anodic potential” value was −480 mV; the “Epc(b), cathodic potential” value is −700 mV. For the same substance, in data set [1], the “Kr/Kox, ratio … of reduced and oxidized form” value is recorded as 1.04; the “ΔEpa = Epa(b) − Epa(f)” value is given as “+15 mV”; the “ΔEpc = Epc(b) − Epc(f)” value was −10 mV. In data set [2], the “Stern-Volmer constant KSV (EB-DNA)” value is reported as 1.39(±0.05) × 10^5 M^−1 and the “quenching constant kq (EB-DNA)” value is 6.03(±0.23) × 10^12 M^−1 s^−1. For the same substance, in data set [3], the “K(BSA), SA-binding constant” value is recorded as 3.72(±0.12) × 10^5 M^−1; the “% relative fluorescence intensity (I/Io, %) of BSA remaining” value came out at 33.5%; the “kq(BSA), SA-quenching constant” value is 1.04(±0.07) × 10^13 M^−1 s^−1. In data set [4], the “K(HSA), SA-binding constant” value is given as 7.06(±0.31) × 10^5 M^−1; the “% relative fluorescence intensity (I/Io, %) of HSA remaining” value came out at 28.8%; the “kq(HSA), SA-quenching constant” value is recorded as 9.01(±0.28) × 10^12 M^−1 s^−1. In addition, in data set [5], the “BSA-binding constant K, no marker” value is reported as 3.72(±0.12) × 10^5 M^−1; the “BSA-binding constant K, marker: ibuprofen” value was 1.56(±0.08) × 10^5 M^−1; the “BSA-binding constant K, marker: warfarin” value is 4.50(±0.24) × 10^5 M^−1; the “BSA binding site from competition with site-markers” value is reported as “preference for the Sudlow's site 2 in subdomain IIIA”. In addition, in data set [6], the “HSA-binding constant K, no marker” value is recorded as 7.06(±0.31) × 10^5 M^−1; the “HSA-binding constant K, marker: ibuprofen” value was 2.72(±0.10) × 10^5 M^−1; the “HSA-binding constant K, marker: warfarin” value is 4.18(±0.11) × 10^5 M^−1. In addition, in data set [7], the Solubility result is “soluble in DMSO and DMF”.
